# Reference: ChEMBL document CHEMBL5512679, “In Silico Assisted Identification, Synthesis, and In Vitro Pharmacological Characterization of Potent and Selective Blockers of the Epilepsy-Associated KCNT1 Channel” (J Med Chem, 2024)
# Legend:
# hERG (KCNH2) [1] = target: T1, hERG (KCNH2) (Homo sapiens, UniProt Q12809); assay: Inhibition of hERG expressed in HEK293 cells at 10 uM by whole-cell patch clamp electrophysiology method relative to control; assay type: toxicity, cell-based; conditions: HEK293 cells that express hERG
# T1 sequence (Q12809 whole entry): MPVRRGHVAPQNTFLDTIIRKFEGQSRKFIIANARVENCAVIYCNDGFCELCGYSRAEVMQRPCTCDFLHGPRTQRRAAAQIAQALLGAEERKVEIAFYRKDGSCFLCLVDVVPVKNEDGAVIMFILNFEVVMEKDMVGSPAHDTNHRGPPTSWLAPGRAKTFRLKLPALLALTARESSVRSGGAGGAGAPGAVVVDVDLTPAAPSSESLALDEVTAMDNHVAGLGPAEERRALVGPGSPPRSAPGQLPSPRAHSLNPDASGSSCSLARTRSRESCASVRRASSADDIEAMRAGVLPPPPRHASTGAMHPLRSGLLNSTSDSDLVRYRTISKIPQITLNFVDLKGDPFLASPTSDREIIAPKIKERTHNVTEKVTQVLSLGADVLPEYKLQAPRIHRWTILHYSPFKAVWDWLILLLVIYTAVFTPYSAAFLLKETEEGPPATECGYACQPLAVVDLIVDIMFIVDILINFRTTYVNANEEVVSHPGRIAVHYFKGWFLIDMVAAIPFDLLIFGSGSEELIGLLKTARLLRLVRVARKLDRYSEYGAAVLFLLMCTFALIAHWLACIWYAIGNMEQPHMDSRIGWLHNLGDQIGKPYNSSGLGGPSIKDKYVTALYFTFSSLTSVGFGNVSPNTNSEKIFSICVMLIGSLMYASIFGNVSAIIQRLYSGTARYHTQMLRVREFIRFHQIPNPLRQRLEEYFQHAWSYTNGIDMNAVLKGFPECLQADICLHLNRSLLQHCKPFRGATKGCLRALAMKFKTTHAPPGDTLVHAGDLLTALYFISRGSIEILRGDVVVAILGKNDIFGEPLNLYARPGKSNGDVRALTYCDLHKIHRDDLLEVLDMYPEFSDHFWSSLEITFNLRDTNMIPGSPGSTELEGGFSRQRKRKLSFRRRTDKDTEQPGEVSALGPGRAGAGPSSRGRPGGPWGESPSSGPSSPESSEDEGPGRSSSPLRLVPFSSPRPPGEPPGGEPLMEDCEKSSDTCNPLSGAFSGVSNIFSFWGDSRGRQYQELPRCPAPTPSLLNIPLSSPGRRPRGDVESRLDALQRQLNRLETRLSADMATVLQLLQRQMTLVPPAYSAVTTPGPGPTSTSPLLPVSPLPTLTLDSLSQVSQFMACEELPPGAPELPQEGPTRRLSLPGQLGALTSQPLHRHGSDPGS
# hERG (KCNH2) [2] = target: T1, hERG (KCNH2); assay: Inhibition of hERG expressed in HEK293 cells at 10 uM by thallium flux assay relative to control; conditions: HEK293 cells that express hERG
# [3] = target: T2, Potassium channel subfamily T member 2 (Homo sapiens, UniProt Q6UVM3); assay: Inhibition of human KCNT2 expressed in HEK cells at +60 mV holding potential by whole-cell patch clamp electrophysiology method; assay type: cell-based
# T2 sequence (Q6UVM3 whole entry): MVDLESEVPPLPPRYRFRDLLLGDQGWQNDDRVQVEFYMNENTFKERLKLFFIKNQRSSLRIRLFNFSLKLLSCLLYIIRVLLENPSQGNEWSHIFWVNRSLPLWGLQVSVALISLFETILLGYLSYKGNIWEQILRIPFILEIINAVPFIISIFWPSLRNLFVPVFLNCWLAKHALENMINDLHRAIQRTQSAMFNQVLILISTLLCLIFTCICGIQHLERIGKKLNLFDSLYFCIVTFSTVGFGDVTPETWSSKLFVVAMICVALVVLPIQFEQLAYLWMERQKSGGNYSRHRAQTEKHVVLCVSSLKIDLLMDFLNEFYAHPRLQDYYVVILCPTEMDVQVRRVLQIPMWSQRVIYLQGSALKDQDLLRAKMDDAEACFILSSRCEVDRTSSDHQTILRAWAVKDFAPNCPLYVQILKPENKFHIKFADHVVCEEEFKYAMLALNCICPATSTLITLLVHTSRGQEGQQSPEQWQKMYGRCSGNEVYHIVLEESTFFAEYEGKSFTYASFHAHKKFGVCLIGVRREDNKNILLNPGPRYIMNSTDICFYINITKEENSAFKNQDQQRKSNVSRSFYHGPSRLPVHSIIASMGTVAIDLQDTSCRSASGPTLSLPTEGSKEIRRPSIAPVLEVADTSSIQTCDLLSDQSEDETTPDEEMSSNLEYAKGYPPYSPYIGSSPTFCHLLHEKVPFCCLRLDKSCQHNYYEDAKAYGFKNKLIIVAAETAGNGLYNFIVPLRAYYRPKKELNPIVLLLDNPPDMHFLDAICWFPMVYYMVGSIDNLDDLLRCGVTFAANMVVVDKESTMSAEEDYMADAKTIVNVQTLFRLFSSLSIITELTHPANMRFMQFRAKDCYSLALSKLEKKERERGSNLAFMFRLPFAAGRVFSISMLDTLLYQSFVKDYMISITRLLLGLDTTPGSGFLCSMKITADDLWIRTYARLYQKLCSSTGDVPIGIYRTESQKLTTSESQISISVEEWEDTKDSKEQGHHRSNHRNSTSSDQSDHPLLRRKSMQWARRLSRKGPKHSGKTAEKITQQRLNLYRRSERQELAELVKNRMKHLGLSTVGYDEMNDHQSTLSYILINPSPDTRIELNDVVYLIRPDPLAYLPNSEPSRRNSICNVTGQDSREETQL
# How it was run: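 Human KCNT2 transiently expressed in HEK cells and recorded by whole-cell patch clamp at 20–22 °C, 24 h after transfection. Pipette (mM): 130 KCl, 10 NaCl, 10 HEPES, 5 EGTA, pH 7.3–7.4, with ATP omitted. Each cell received one perfused concentration; DMSO ≤0.3%. Current at the end of the depolarizing pulse was normalized and fitted to a binding isotherm with Hill coefficient; ≥6 determinations per point, mean ± SEM.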
# [4] = target: Voltage-gated inwardly rectifying potassium channel KCNH2 (Homo sapiens, UniProt Q12809); assay: Inhibition of hERG transiently transfected in CHO cells at 10 uM at -100 mV holding potential by whole-cell patch clamp electrophysiology method; assay type: toxicity, cell-based
# Chain of Voltage-gated inwardly rectifying potassium channel KCNH2 (Q12809 whole entry): as the sequence (Q12809 whole entry) above
# How it was run: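 hERG transiently expressed in CHO cells (eGFP co-transfection marker) and recorded by whole-cell patch clamp at 20–22 °C, 24 h post-transfection. […] Pipette (mM): 140 KCl, 2 MgCl2, 10 EGTA, 10 HEPES, 5 Mg-ATP. Protocol: 1 s steps from −80 to +60 mV, then 140 ms at −100 mV. Tail current at −100 mV read as I_drug/I_CTL with 10 μM drug; ≥3 cells.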
# [5] = Plasma protein binding in human at 10 uM incubated for 4 hrs by rapid equilibrium dialysis based LC-MS/MS analysis; assay type: ADME, cell-free; conditions: read-out: PPB
# [6] = Stability in human plasma assessed as compound remaining incubated upto 120 mins […] by LC-MS analysis; assay type: ADME, cell-free; conditions: read-out: Stability
# How it was run: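 Human plasma prewarmed to 37 °C and centrifuged; compound added at 37 °C. Samples taken at 0, 30, 60, 90 and 120 min, quenched into ice-cold methanol with internal standard, and measured by LC-MS as % remaining relative to 0 min. Duplicates; procaine as control.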
# [7] = Intrinsic clearance in human liver microsomes incubated upto 60 mins in presence of NADPH and UDPGA by LC-MS analysis; assay type: ADME, Microsome; conditions: read-out: CLH
# hERG (KCNH2) [8] = target: T1, hERG (KCNH2); assay: Inhibition of hERG transiently transfected in CHO cells at 10 uM at -100 mV holding potential by whole-cell patch clamp electrophysiology method relative to control; assay type: toxicity, cell-based; conditions: CHO cells transiently transfected with hERG
# [9] = target: T3, Potassium channel subfamily T member 1 (Homo sapiens, UniProt Q5JUK3); assay: Inhibition of human KCNT1 (98 to 354 residues) expressed in CHO cells assessed as reduction in thallium fluorescent signal incubated for 15 mins followed by LOX addition measured after 15 mins by FluxOR green dye based fluorescence analysis; assay type: cell-based
# T3 sequence (Q5JUK3 whole entry): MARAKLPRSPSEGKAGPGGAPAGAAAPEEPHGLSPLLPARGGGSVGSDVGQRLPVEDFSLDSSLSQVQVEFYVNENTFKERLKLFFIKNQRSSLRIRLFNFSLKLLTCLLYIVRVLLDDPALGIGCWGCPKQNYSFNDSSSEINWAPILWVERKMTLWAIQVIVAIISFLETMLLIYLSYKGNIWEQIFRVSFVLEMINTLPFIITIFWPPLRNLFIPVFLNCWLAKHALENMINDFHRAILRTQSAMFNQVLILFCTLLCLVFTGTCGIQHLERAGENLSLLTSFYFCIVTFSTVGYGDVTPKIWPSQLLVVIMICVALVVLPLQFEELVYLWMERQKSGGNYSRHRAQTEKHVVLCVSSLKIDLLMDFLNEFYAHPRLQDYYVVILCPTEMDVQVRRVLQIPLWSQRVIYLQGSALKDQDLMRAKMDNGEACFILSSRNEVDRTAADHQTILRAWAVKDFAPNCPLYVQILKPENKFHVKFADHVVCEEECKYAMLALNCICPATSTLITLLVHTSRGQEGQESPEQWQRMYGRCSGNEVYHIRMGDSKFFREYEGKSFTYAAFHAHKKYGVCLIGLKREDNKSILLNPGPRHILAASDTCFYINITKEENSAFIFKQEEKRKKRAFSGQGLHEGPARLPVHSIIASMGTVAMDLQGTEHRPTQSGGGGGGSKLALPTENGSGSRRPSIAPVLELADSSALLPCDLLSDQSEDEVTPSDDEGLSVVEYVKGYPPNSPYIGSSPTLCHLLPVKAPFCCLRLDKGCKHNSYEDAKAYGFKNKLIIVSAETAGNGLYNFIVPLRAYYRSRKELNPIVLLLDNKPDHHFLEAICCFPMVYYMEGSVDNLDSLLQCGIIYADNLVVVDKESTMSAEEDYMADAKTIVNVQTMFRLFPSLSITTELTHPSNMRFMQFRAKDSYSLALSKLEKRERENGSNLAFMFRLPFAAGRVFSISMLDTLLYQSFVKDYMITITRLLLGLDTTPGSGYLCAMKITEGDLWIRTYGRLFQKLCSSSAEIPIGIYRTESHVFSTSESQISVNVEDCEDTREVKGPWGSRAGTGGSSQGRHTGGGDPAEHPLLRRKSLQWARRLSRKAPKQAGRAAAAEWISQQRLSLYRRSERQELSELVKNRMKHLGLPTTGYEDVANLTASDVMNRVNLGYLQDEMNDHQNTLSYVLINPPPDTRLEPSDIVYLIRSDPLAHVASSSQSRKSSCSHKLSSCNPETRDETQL
smiles,measurement,setting,value
O=C(Nc1cccc(C(F)(F)F)c1)c1ccc2nc(N3C(=O)c4ccccc4C3=O)sc2c1,inhibition at 10 µM,hERG (KCNH2) [1],15%
COc1ccc(Cl)cc1NC(=O)CN1CCN(S(=O)(=O)N2CCC(C)CC2)CC1,inhibition at 10 µM,hERG (KCNH2) [2],40%
O=S(=O)(Nc1ccc2c(c1)CCN2Cc1ccc(C(F)(F)F)cc1C(F)(F)F)C1CCCCC1,IC50,[3],1.27 µM
same,inhibition (INH),[4],Not Active
same,"fraction unbound at 4 h, 10 µM",[5],0.01
same,remaining at 2 h,[6],< 80%
same,CLint scaled,[7],< 1 mL/min/kg
Oc1ccc2ccccc2c1CNCCc1c[nH]c2ccccc12,inhibition at 10 µM,hERG (KCNH2) [8],30%
same,IC50,[9],8.7 µM
Cc1cc(O)ccc1N/C=C/C(=O)c1ccccc1,inhibition at 10 µM,hERG (KCNH2) [1],15%
O=C(NCc1ccccc1)[C@H](Cc1c[nH]c2ccccc12)NCc1ccc(Oc2ccccc2)cc1,inhibition (INH),[4],Not Active
same,"fraction unbound at 4 h, 10 µM",[5],0.01
same,remaining at 2 h,[6],< 80%
same,CLint scaled,[7],< 80 mL/min/kg
CCOC(=O)[C@@H]1CS[C@@]2(C(=O)Nc3ccc(Br)cc32)N1C(=O)c1ccc(Cl)cc1,inhibition (INH),[4],Not Active
same,remaining at 2 h,[6],0%
CC(C)(C)CNC(=O)Nc1ccc2c(c1)CCN2Cc1ccc(F)cc1,inhibition at 10 µM,hERG (KCNH2) [8],30%
same,IC50,[9],5.5 µM
